Assay results collected from several papers.
Lines come from different studies, so protocols differ.
Target: Serine/threonine-protein kinase D3 (PRKD3, Homo sapiens, UniProt O94806)
Sequence (O94806 1-890, as in one of the studies): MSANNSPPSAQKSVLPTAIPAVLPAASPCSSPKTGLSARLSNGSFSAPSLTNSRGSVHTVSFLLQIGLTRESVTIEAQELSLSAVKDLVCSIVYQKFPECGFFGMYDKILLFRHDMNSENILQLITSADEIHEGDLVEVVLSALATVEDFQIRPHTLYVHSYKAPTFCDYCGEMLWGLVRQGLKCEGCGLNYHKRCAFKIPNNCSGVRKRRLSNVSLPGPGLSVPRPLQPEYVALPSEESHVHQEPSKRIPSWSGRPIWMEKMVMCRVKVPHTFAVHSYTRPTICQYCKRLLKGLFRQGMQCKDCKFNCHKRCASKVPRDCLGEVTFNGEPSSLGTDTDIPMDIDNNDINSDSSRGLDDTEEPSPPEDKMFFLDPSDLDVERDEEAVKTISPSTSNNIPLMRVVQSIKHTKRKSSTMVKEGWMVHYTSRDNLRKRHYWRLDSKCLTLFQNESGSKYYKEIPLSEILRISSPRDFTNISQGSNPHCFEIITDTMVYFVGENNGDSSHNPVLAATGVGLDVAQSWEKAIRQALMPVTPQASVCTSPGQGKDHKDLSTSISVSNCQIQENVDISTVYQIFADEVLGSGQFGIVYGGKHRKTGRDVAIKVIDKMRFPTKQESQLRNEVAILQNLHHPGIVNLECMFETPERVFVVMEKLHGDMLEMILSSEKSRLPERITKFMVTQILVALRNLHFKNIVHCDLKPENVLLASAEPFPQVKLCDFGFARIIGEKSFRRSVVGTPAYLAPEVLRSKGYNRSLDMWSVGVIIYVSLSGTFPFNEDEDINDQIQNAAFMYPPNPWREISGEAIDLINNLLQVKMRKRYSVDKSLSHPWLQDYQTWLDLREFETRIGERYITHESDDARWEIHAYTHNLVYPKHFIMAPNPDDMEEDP

SMILES	test	conditions	remaining binding
Nc1ncc2c(n1)-c1c([nH]c3ccc(C#CC4CC4)cc13)CCCC2	binding, competition with immobilised ligand	1 µM	61%
c1cncc(-c2cccc(Nc3nccc(NC4CCCCC4)n3)c2)c1	binding, competition with immobilised ligand	10 µM	7.4%
O=C(O)[C@@H]1[C@@H](Cn2nnc3ccccc3c2=O)CC[C@H]1C(=O)c1ccc(OCCC2CCOCC2)cc1	cell-free assay, competition with immobilised ligand	1 µM	100%
N[C@H]1CCN(c2nccc(-c3cnn4ncccc34)n2)C1	binding	1 µM	91%
O=C(Nc1c[nH]nc1C(=O)NC1CCNCC1)c1cc(F)cc(F)c1	binding, competition with immobilised ligand	1 µM	100%
Cc1nccc(COC(=O)N2C[C@@H]3[C@@H](CNC(=O)c4ccc5[nH]nnc5c4)[C@@H]3C2)n1	cell-free assay, competition with immobilised ligand	1 µM	100%
C[C@H]1CCN(c2nccc(-c3cnn4ncccc34)n2)C1	binding	1 µM	59%
O=C(c1ccc(Nc2nccc(-c3cc4ccccc4s3)n2)cc1)N1CCC(N2CCCC2)CC1	binding, competition with immobilised ligand	1 µM	50%
CN(C)c1nccc(-c2cnn3ncccc23)n1	binding	1 µM	100%
COc1cnc(Nc2cccc(S(N)(=O)=O)c2)nc1N1CCN(c2ccccc2)CC1	binding, competition with immobilised ligand	1 µM	96%
Cc1cc(NC(=O)c2cccc(S(F)(F)(F)(F)F)c2)cc(-n2ccn3nc(-c4cccnc4)cc23)c1	cell-free assay, competition with immobilised ligand	1 µM	100%
O=C(c1ccc(Nc2ncc(Cl)c(-c3ccc(Cl)s3)n2)cc1)N1CCC(N2CCCC2)CC1	binding, competition with immobilised ligand	1 µM	3.6%
COc1ccnn2ncc(-c3ccnc(N(C)C)n3)c12	binding	1 µM	100%
C[C@@H]1CN(c2cc(-c3n[nH]c4ccc(OC5(C)CC5)cc34)ncn2)C[C@H](C)O1	cell-free assay, competition with immobilised ligand	0.1 µM	82%
CN(CCCC(F)(F)F)c1nccc(-c2cnn3ncccc23)n1	binding	1 µM	100%
COc1ccc2cc(OCC3(C(=O)O)CN(C(=O)c4ccc(F)cc4)C3)ccc2c1	cell-free assay, competition with immobilised ligand	1 µM	91%
F[C@@H]1CCN(c2nccc(-c3cnn4ncccc34)n2)C1	binding	1 µM	76%
CNCc1ccccc1-c1csc([C@@H](C)Nc2nc(C)nc3cc(OC)c(OC)cc23)c1	cell-free assay, competition with immobilised ligand	1 µM	92%
FC(F)(F)Oc1cccc(-c2cnc3ccc(-c4ccncc4)nn23)c1	cell-free assay, competition with immobilised ligand	5 µM	100%
O=C(c1ccc(Nc2ncc(Cl)c(-c3cc4ccccc4s3)n2)cc1)N1CCC(N2CCCC2)CC1	binding, competition with immobilised ligand	1 µM	18%
CNC(=O)[C@@H]1CC[C@@H](n2c(-c3ccc4cnccc4c3)nc3ccc(C(=O)NCc4cccc(C(N)=O)c4)cc32)C1	binding, competition with immobilised ligand	1 µM	91%
